Unmarked numbers belong to inactive results. Results filed as inconclusive are left out. The source made the active and inactive calls.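 The calls were made as follows, unless noted: active = growth inhibition above 25% in both replicates, a cutoff set 3 SD above the mean; inconclusive = above 25% in only one replicate; inactive = the rest.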
Key:
[1] = S. cerevisiae growth inhibition in permissive medium (OD615), pilot counter-assay for S. cerevisiae lifespan shortening project, permissive growth control (AID 705); conditions: OD615, 24 h, at 10 µM, stronger effect = higher value
Summary of the method: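 System: S. cerevisiae with engineered DeaD lifespan system. Medium: SC raffinose/galactose permissive medium. Doses: single compound dose of 10 µM, 0.25% DMSO final. Schedule: 24 h exposure, 30 °C. Measured by: OD615 turbidity read. Read-out: growth inhibition.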

[2] = S. cerevisiae growth inhibition in restrictive medium, OD615, pilot screen, restrictive growth control, yeast lifespan reduction project (AID 706;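 active = growth inhibition above a set limit, 3 SD over mean compound inhibition, in both replicates, cut at about 43% in these data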;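 also: modified DeaD lifespan yeast strain shifted to restrictive glucose medium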); conditions: OD615, 48 h, at 10 µM, stronger effect = higher value
Summary of the method: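 Assay system – genetically modified Saccharomyces cerevisiae, DeaD replicative lifespan assay strain · Medium – CSMM-D glucose medium · Doses – 10 µM compound, 0.25% DMSO · Times – 4 h pre-incubation, 48 h exposure at 30 °C · Signal – optical density at 615 nm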

[3] = doxorubicin toxicity protection in MRP-1 cells – H69AR cells, CellTiter-Glo, duplicate, MRP-1 activator project, pilot screen (AID 807;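 active = viability increase at or above a cutoff of the median across tested compounds plus 3 SD, cut at about 8.5% in these data, passing the limit was not always enough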;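 also: compound pretreatment 18-22 h then 72 h combined with doxorubicin; 0% = doxorubicin alone and 100% = vehicle without doxorubicin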); conditions: H69AR viability with doxorubicin, CellTiter-Glo luminescence; at 10 µM; stronger effect = higher value
[4] = viability of HCT116 without oncogenic beta-catenin – human colon tumor cells, pilot screen (AID 823;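 active = cell viability at or below a set limit in both duplicate runs, the limit being the all-compound median minus 4 SD, cut at about 23% in these data, passing the limit was not always enough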;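 also: 0% = wells killed by 20 µM Hyamine and 100% = untreated DMSO cell wells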); conditions: HCT116 beta-catenin knockout viability, CellTiter-Glo, 60 h; at 10 µM; stronger effect = lower value
[5] = viability of PTEN-null HCT116 cells – cell-based, HCT116 clonal line, CellTiter-Glo, pilot screen (AID 824;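 active = viability at or below 27.92% in each of two runs, the all-compound median minus 4 SD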;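 also: 0% = 20 µM Hyamine control and 100% = vehicle cell control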); conditions: HCT116 PTEN-deleted viability, 60 h, at 10 µM, stronger effect = lower value
[6] = RAM pathway blockade in budding yeast – dse1pr::URA3 reporter, 5-FOA selection, pilot screen (AID 869;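 active = inhibition over a set limit, the all-compound mean plus 3 SD, in both replicate runs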;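 also: 0% = DMSO wells with no growth and 100% = 10 µM 1-NA-PP1 with full growth; RAM network block rescues cells from 5-FOA so hits raise OD615 growth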); conditions: S. cerevisiae dse1pr::URA3 5-FOA growth, OD615, 2 d; at 10 µM; stronger effect = higher value; strain carries analog-sensitive mutant Cbk1 kinase
[7] = RAM signaling pathway blockade in yeast – S. cerevisiae, Pdr1DBD-CYC8 efflux-inhibited sensitized strain, primary screen (AID 1298;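 active = RAM network inhibition above 8.4% in each of two replicates, 3 SD over the compound average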;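 also: 0% = DMSO untreated cells without growth and 100% = 10 µM 1-NA-PP1 full growth; higher means more yeast growth rescued from 5-FOA killing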); conditions: S. cerevisiae cbk1-as DSE1-URA3 strain, 5-FOA growth OD615, 2 d; at 50 µM; stronger effect = higher value

Row | Structure (SMILES) | growth inhibition [1] | growth inhibition [2] | viability increase [3] | viability [4] | viability [5] | inhibition [6] | RAM network inhibition [7]
1 | Cn1c(C(C#N)C(=O)Cc2cccc3ccccc23)nc2ccccc21 (configuration not stated) | -3.6% | -5.02% | -1.14% | 81.5% | 78.9% | 2.59% | 4.32%
2 | COc1ccc(NC(=O)N(Cc2cccnc2)Cc2ccccc2Cl)c(OC)c1 | 0.09% | -1.88% | -3.53% | 91.2% | 93.9% | 1.02% | -0.05%
3 | CCOC(=O)C1CCCN(C(=O)Cn2ncc3c(=O)oc4ccc(C)cc4c32)C1 (configuration not stated) | -11.9% | -24.9% | -1.41% | 106% | 95% | 2.19% | 3.43%
4 | CCCC(=O)NC(C)c1nc2ccccc2n1C (configuration not stated) | -18.7% | -2.34% | 2.12% | 101% | 102% | 1.45% | 1.79%
5 | CCCc1nc(N)nc2c1C(=O)CC(C)(C)C2 | -15.1% | 3.37% | -1.08% | 89.4% | 87.6% | 1.54% | 0.27%
6 | CSCC[C@@H](C(=O)Nc1ccc2c(c1)OCCO2)N1Cc2ccccc2C1=O | 3.3% | 1.73% | -2.91% | 99.3% | 92.3% | 0.83% | 4.13%
7 | c1ccc(-c2nnn(C34CC5CC(CC(C5)C3)C4)n2)cc1 | -4.34% | -0.125% | 0.19% | 90.8% | 84.9% | 0.215% | 5.67%
8 | COC(=O)c1cc2c(s1)-c1ccccc1OC2 | -11.1% | 4.14% | -4.57% | 101% | 95.7% | 1.39% | 3.14%
9 | COc1cccc(OCCn2c(C)c(/C=N/n3cnnc3)c3ccccc32)c1 | 4.55% | 1.59% | -2.88% | 99.3% | 87% | 2.11% | 7.39%
10 | Cc1cc(C)cc(N(CC(=O)N2CCN(c3ccccc3)CC2)S(=O)(=O)c2c(C)noc2C)c1 | -14.4% | -10.2% | -3.46% | 62.6% | 67.5% | 0.57% | 6.09%
11 | CN(Cc1ccccc1)C(=O)CCC(=O)N(C)Cc1ccccc1 | -1.99% | 4.61% | -0.27% | 103% | 90.2% | 0.97% | -0.11%
12 | CCOC(=O)N1CCC(N2Cc3cccc(C(=O)NCc4ccccn4)c3C2=O)CC1 | -4.83% | 8.18% | -5.24% | 99.8% | 102% | 2.19% | -1.14%
13 | CCOC(=O)C1C(=O)CC(C)(O)C(C(=O)OCC)C1c1cccs1 (configuration not stated) | -3.39% | -20.4% | -2.92% | 90% | 89.2% | 2.07% | 4.69%
14 | O=S(=O)(c1ccc(N2CC=C(c3ccccc3)CC2)nc1)N1CCCC1 | -6.39% | -12.5% | -7% | 4.45% (active) | 3.3% (active) | 2.18% | 2.69%
15 | O=C(CCS(=O)(=O)c1cccs1)N1CCCC1 | -1.4% | -7.61% | -1.26% | 94% | 96.2% | 2.58% | 1.19%
16 | CCCN(CCC)CCNC(=O)Cn1cnc2sc(C)c(S(=O)(=O)N3CCOCC3)c2c1=O | -0.07% | -5.45% | -2.63% | 95.3% | 98% | 0.875% | 2.96%
17 | CCSc1nnc(NC(=O)CC)s1 | -14.2% | -13.4% | 1.42% | 106% | 99% | 1.21% | -0.32%
18 | Cc1cccc(-n2ncc3c(N4CCOCC4)ncnc32)c1 | 6.08% | 17.2% | -0.68% | 101% | 90.5% | 1.59% | 0.06%

Row | Structure (SMILES) | growth inhibition [1] | growth inhibition [2] | viability increase [3] | viability [4] | viability [5] | inhibition [6] | RAM network inhibition [7]
19 | COc1ccc(-c2cn3c(C)c(C(=O)Nc4ccncc4)sc3n2)cc1 | -4.55% | -15.3% | -3.37% | 102% | 90.1% | 3.6% | 5.99%
20 | CCOc1ccc(C2c3c(oc4ccccc4c3=O)C(=O)N2c2ccc(C)cn2)cc1OC (configuration not stated) | -7.41% | 2.13% | -4.09% | 81.4% | 83.7% | 1.88% | 4.03%
21 | CCOc1ccc(C2C(C#N)=C(N)SC(N)=C2C#N)cc1OCC | 12.6% | -4.33% | -0.77% | 103% | 91.5% | 0.96% | 7.43%
22 | Cn1c(SCc2c(F)cccc2Cl)nnc1-c1cnccn1 | 3.5% | 9.8% | -0.67% | 96.5% | 93.8% | 1.94% | 5.07%
23 | O=C(O)c1ccccc1C(=O)NCC(O)COCC1CC=CCC1 (configuration not stated) | -14.5% | -16.2% | -1.89% | 101% | 100% | 1.33% | 3.55%
24 | CC1(C)CC(=O)C=C(NCCN2CCN(C(=O)Nc3ccc(Cl)c(Cl)c3)CC2)C1 | 13.1% | 8.88% | -3.81% | 94.8% | 90.1% | -0.235% | 3.08%
25 | CCOC(=O)CN1CC23C=CC(O2)C(C(=O)N2CCN(c4ccc(F)cc4)CC2)C3C1=O (configuration not stated) | 7.71% | 5.64% | -2.12% | 86.7% | 93.2% | 1.45% | -0.56%
26 | O=C1Nc2ccccc2C(O)(C(=O)NCc2ccc3c(c2)OCO3)N1c1ccccc1 (configuration not stated) | -2.08% | -15.5% | -3.17% | 91.7% | 92.5% | 0.54% | 0.05%
27 | O=C(CC1Sc2ncnn2C1=O)Nc1ccc(Br)cc1 (configuration not stated) | -5.64% | -9.71% | -1.23% | 106% | 100% | 1.93% | 5.71%
28 | CCOC(=O)c1c(NC(=O)c2cc(C3CC3)on2)sc2c1CCCC2 | -9.14% | 0.505% | -1.3% | 102% | 97.5% | 1.49% | 8.09%
29 | COc1nc(Nc2ccc3c(c2)OCO3)nc(OC)n1 | -22% | -10.4% | -2.8% | 102% | 93.6% | 3.51% | 4.7%
30 | CCC(=O)Nc1nc2c(OC)ccc(C)c2s1 | -17.7% | -14.1% | -5.96% | 96.4% | 92.2% | 0.225% | 1.37%
31 | CCCCSc1nc2c(c(=O)n1CC)SC(C)C2 (configuration not stated) | -3.78% | 5.58% | -2.43% | 87.3% | 87.8% | 0.125% | 5.53%
32 | Cn1c(CNC(=O)C(C)(C)C)nc2ccccc21 | -11.4% | -0.87% | -3.97% | 101% | 93.1% | 1.8% | 2.73%
33 | CCc1c(C)sc(NC(=O)c2cc(C3CC3)on2)c1C#N | -7.33% | 15% | 1.11% | 99% | 102% | 3.36% | -0.84%
34 | CCOC(=O)N1CCN(C(c2ccc(C)cc2)c2sc3nc(C)nn3c2O)CC1 (configuration not stated) | 2.26% | 4.33% | -0.59% | 108% | 102% | 0.185% | 0.28%
35 | COc1ccc(C2CC(c3cccc(C)c3)n3nc(N)nc3N2)cc1 (configuration not stated) | 6.39% | 9.63% | -1.84% | 105% | 92.8% | 3.25% | 1.68%
36 | Cc1ccsc1-c1nc(CSCC(=O)NCc2ccc3c(c2)OCO3)c(C)o1 | -9.04% | 2.91% | -0.27% | 87.2% | 84% | 0.83% | 9.63%

Source: PubChem BioAssay
